In ChEMBL document CHEMBL2311306, “The precise chemical-physical nature of the pharmacore in FK506 binding protein inhibition: ElteX, a New class of nanomolar FKBP12 ligands” (J Med Chem, 2013):

How the values were obtained:
[1] = biological target: Peptidyl-prolyl cis-trans isomerase FKBP1A (Homo sapiens) (UniProt P62942); assay: Binding affinity to FKBP12 PPI domain (unknown origin) in water bulk solution by fluorescence spectrophotometric analysis relative to FK506
[2] = biological target: Peptidyl-prolyl cis-trans isomerase FKBP1A (Homo sapiens) (UniProt P62942); assay: Apparent binding affinity to FKBP12 PPI domain (unknown origin) in PBS at pH 7 by fluorescence spectrophotometric analysis relative to FK506
Outline: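 FKBP12, final 1 µM, diluted from a PBS stock (pH 7.4, 0.15 M NaCl) into phosphate buffer at 15 °C. Ligand 1–200 nM, final DMSO <0.3% v/v. Intrinsic Trp fluorescence quenching: excitation 280 nm, emission 325 nm, ligand-only spectra subtracted. Apparent Kd fitted from intensity versus ligand concentration, expressed as ratio to FK506 under identical conditions. At least 2 replicates, 3–4 at low concentrations.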

Sequence of Peptidyl-prolyl cis-trans isomerase FKBP1A (Homo sapiens) (P62942 whole entry, the tested form may be a part): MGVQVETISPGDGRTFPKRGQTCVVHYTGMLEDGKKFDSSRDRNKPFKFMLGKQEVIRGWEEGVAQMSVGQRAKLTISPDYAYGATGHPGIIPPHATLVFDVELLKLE

Ratio [1] | Kd(app) [2] | Structure (SMILES)
25 |  | CCC(C)(C)C(=O)C(=O)N1CCCC[C@H]1C(=O)O[C@H](CCc1ccccc1)c1ccccc1
0.5 |  | CO[C@H]1C[C@@H]2CC[C@@H](C)[C@@](O)(O2)C(=O)C(=O)N2CCCC[C@H]2C(=O)O[C@H]([C@H](C)C[C@@H]2CC[C@@H](O)[C@H](OC)C2)CC(=O)[C@H](C)/C=C(\C)[C@@H](O)[C@@H](OC)C(=O)[C@H](C)C[C@H](C)/C=C/C=C/C=C/1C
750 |  | CCC(C)(C)C(=O)C(=O)N1CCCC[C@H]1C(=O)O[C@@H](CCc1ccccc1)c1ccccc1
1.2 |  | COc1cc(OC)c(C(=O)C(=O)N2CCCC[C@H]2C(=O)OC(CCCc2ccccc2)CCCc2ccncc2)c(OC)c1 (some centres undefined)
1.1 |  | CCC[C@@H](CCc1ccccc1)OC(=O)[C@@H]1CCCCN1C(=O)C(=O)c1ccccc1
5 |  | CCCC(CCc1ccccc1)NC(=O)[C@@H]1CCCCN1C(=O)C(=O)c1ccccc1 (mixture of isomers)
1 |  | C=CC[C@@H]1/C=C(\C)C[C@H](C)C[C@H](OC)[C@H]2O[C@@](O)(C(=O)C(=O)N3CCCC[C@H]3C(=O)O[C@H](/C(C)=C/[C@@H]3CC[C@@H](O)[C@H](OC)C3)[C@H](C)[C@@H](O)CC1=O)[C@H](C)C[C@@H]2OC
 | 0.5 | O=C(C(=O)N1CCCC[C@H]1C(=O)NCCCc1ccccc1)c1ccccc1
1.6 |  | CCC[C@H](CCc1ccccc1)OC(=O)[C@@H]1CCCCN1C(=O)C(=O)c1ccccc1
